This note sets out measurements from ChEMBL document CHEMBL5653614, “Rescue of fragile X syndrome phenotypes in Fmr1 KO mice by the small-molecule PAK inhibitor FRAX486” (Proc Natl Acad Sci U S A, 2013).

In general, IC50 refers to the concentration that inhibits the measured activity by half.

Active and inactive are the calls of the source. The rule behind the calls is not given here. Some results are limits rather than exact numbers.

For data set [1], the system named is Mus musculus. Put plainly: Protective activity in FVB.129P2-Pde6b+ Tyr c-ch/AntJ wild type mouse assessed as decrease in distance travelled at 20 mg/kg, sc for 5 days and measured during 18 to 30 mins by open field assay. It counts as functional, organism-based. The conditions noted are these: time 5.0 day. In a few lines:
(§1)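 Adult male WT and Fmr1 KO mice dosed s.c. at 20 mg/kg or vehicle for 5 d; tested 4–5.5 h after dosing. Single mouse in a novel open field for 30 min, tracked by infrared sensors in 1-min bins; bar-graph values averaged over minutes 18–30. Mice beyond 2 SD in total distance, or immobile for 5 consecutive minutes, were excluded.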

Data set [2] is described as follows: Drug concentration in FVB.129P2 mouse brain at 20 mg/kg,sc and measured from 8 to 18 hrs by LC-MS/MS analysis. The following applies: in vivo, time 8-18 hrs. It counts as ADME, organism-based. A digest of the protocol:
(§2)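 WT FVB.129P2 mice got one s.c. injection of 20 mg/kg (2 mg/mL in 20% hydroxypropyl-β-cyclodextrin). Blood and forebrain were collected at time points from 15 min to 24 h. Forebrain was weighed, snap-frozen and homogenized in 2 volumes of cold PBS. Drug quantified by LC-MS/MS. n = 2–3, mean ± SEM.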

Data set [3] has as its system Mus musculus. Nature of the data set: Protective activity in Fmr1 knockout FVB.129P2-Fmr1tm1Cgr/J mouse assessed as decrease in apical dendritic spine density in layer II/III pyramidal neurons segment 9 at 20 mg/kg, sc and measured after 8 hrs by Golgi-Cox technique analysis. The format is functional, organism-based. In a few lines: (§3)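 Adult male WT and Fmr1 KO FVB mice given 20 mg/kg s.c. or vehicle; brains collected 8 h later and Golgi stained. Apical dendrites of layer II/III pyramidal neurons in temporal cortex, originating 50–100 µm from the soma, were divided into ten 10-µm segments and spines counted. 40–60 neurons from 4–6 mice per group; one-way ANOVA.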

For data set [4], the system named is Mus musculus. Put plainly: Protective activity in FVB.129P2-Pde6b+ Tyr c-ch/AntJ wild type mouse assessed as balance on accelerating rotarod at 20 mg/kg, sc and measured for 4 to 5.25 hrs by rotarod test. It counts as functional, organism-based. The conditions noted are these: time 4-5.25 hrs. A digest of the protocol:
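Adult male WT and Fmr1 KO mice tested 4–5.5 h after s.c. 20 mg/kg or vehicle. Latency to fall or jump off the rotating cylinder recorded (max 3 min). Three trials per mouse, 30–40 min apart; per-mouse average latency compared.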

In data set [5] the target is Serine/threonine-protein kinase PAK 3 (Homo sapiens, UniProt O75914). Put plainly: Inhibition of PAK3 (unknown origin) by Z'-LYTE functional assay. A digest of the protocol: (§4)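 Full-length PAK isoforms phosphorylating an optimized peptide substrate in a Z-LYTE biochemical kinase assay, 10-point inhibitor titration. Duplicates (n = 2, mean ± SEM) plotted semilog; IC50 from a variable-slope sigmoidal dose–response fit.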

The subject of data set [6] is Mus musculus. Put plainly: Protective activity in Fmr1 knockout FVB.129P2-Fmr1tm1Cgr/J mouse assessed as decrease in apical dendritic spine density in layer II/III pyramidal neurons segment 8 at 20 mg/kg, sc and measured after 8 hrs by Golgi-Cox technique analysis. It counts as functional, organism-based. A digest of the protocol: as §3
Data set [7] relates to Mus musculus. Put plainly: Anti-seizure activity against 124dB loud auditory stimulus induced Fmr1 knockout FVB.129P2-Fmr1tm1Cgr/J mouse model of audiogenic seizure assessed as decrease in sound-induced seizure at 20 mg/kg,sc and measured after 5 days by audiogenic seizure assay (Rvb=100%). The format is functional. Further details: scale not given: the % may be the effect or the level left. The conditions noted are these: time 5 day. A digest of the protocol: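 Fmr1 KO mice received one s.c. dose of vehicle or 20 mg/kg in hydroxypropyl-β-cyclodextrin; the AGS assay (124 dB stimulus after 2 min acclimation) was run 5 d later. Seizure incidence recorded.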

Data set [8] deals with Serine/threonine-protein kinase PAK 2 (Homo sapiens, UniProt Q13177). Nature of the data set: Inhibition of PAK2 (unknown origin) by Z'-LYTE functional assay. In a few lines: as §4
Data set [9] can be described thus: Toxicity in FVB.129P2-Pde6b+ Tyr c-ch/AntJ wild type mouse assessed as body weight change at 20 mg/kg,sc for 21 days. It counts as organism-based. The conditions noted are these: in vivo, 504 h, time 21 day.
In data set [10] the test system is Mus musculus. Nature of the data set: Protective activity in Fmr1 knockout FVB.129P2-Fmr1tm1Cgr/J mouse assessed as change in basal dendritic spine density in cortical neuron at 20 mg/kg, sc and measured after 8 hrs by Golgi-Cox technique analysis. It counts as functional, organism-based. The following applies: Cortical neurone.
The test system of data set [11] is Mus musculus. Nature of the data set: Protective activity in Fmr1 knockout FVB.129P2-Fmr1tm1Cgr/J mouse assessed as decrease in apical dendritic spine density in layer II/III pyramidal neurons segment 3 at 20 mg/kg, sc and measured after 8 hrs by Golgi-Cox technique analysis. The format is functional, organism-based. A digest of the protocol:
as §3

In data set [12] the test system is Mus musculus. Nature of the data set: Anti-seizure activity against 124dB loud auditory stimulus induced Fmr1 knockout FVB.129P2-Fmr1tm1Cgr/J mouse model of audiogenic seizure assessed as decrease in sound-induced seizure at 20 mg/kg,sc for 8 hrs followed by audiogenic seizure induction by audiogenic seizure assay (Rvb=100%). The format is functional. Set-up: scale not given: the % may be the effect or the level left. A digest of the protocol:
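Adult male mice (10–17 wk). Single s.c. dose (0, 10, 20 or 30 mg/kg) in 20% (wt/vol) hydroxypropyl-β-cyclodextrin vehicle; AGS induced 8 h later. Mouse acclimated 2 min in a clear acrylic two-chamber box, then exposed to a 124 dB sound. Scored as percentage of animals showing each sequential phase (wild running, seizure, death by respiratory arrest); χ2 test against vehicle.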

The subject of data set [13] is Mus musculus. Put plainly: Protective activity in Fmr1 FVB.129P2-Pde6b+ Tyr c-ch/AntJ wild type mouse assessed as change in apical dendritic spine density in cortical neuron at 20 mg/kg, sc and measured after 8 hrs by Golgi-Cox technique analysis. It counts as functional, organism-based. The following applies: Cortical neurone.
The test system of data set [14] is Mus musculus. Put plainly: Protective activity in Fmr1 knockout FVB.129P2-Fmr1tm1Cgr/J mouse model of Fragile X syndrome assessed as decrease in horizontal movements at 20 mg/kg, sc for 5 days and measured for 30 mins by open field assay. The format is functional, organism-based. The following applies: time 5.0 day. A digest of the protocol: as §1
A short description of data set [15]: Drug uptake in FVB.129P2 mouse brain at 20 mg/kg,sc for 5 days and measured after 24 hrs by LC-MS/MS analysis. The format is ADME, organism-based. The following applies: in vivo, 120 h, time 5 day. A digest of the protocol:
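Mice dosed s.c. at 20 mg/kg once daily for up to 5 d; plasma and forebrain sampled 24 h after the last injection. Brain homogenized in 2 volumes of cold PBS; levels measured by LC-MS/MS. n = 3–4, mean ± SEM.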

Data set [16] deals with Mus musculus. Nature of the data set: Protective activity in FVB.129P2-Pde6b+ Tyr c-ch/AntJ wild type mouse assessed as increase in testicular weight at 20 mg/kg, sc for 21 days. The format is functional, organism-based. The following applies: time 21.0 day.
Data set [17] is described as follows: Drug concentration in FVB.129P2 mouse plasma at 20 mg/kg,sc and measured upto 18 hrs by LC-MS/MS analysis. It counts as ADME, organism-based. In a few lines: as §2

Serine/threonine-protein kinase PAK 3, sequence (O75914 whole entry, canonical isoform): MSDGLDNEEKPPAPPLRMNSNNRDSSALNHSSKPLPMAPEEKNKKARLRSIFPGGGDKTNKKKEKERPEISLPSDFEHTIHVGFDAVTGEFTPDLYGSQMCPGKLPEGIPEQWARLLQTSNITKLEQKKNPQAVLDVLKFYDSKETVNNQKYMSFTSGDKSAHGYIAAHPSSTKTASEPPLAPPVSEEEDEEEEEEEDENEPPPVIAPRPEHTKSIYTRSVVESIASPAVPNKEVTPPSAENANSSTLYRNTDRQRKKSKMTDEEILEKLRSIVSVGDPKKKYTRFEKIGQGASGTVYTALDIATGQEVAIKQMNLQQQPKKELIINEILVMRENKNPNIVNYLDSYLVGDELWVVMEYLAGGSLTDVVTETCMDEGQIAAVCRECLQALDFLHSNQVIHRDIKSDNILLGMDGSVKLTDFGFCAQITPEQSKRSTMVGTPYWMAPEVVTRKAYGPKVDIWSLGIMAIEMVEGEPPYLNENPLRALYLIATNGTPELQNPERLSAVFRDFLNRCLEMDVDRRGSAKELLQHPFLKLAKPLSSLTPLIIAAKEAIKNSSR
Serine/threonine-protein kinase PAK 2, sequence (Q13177 whole entry): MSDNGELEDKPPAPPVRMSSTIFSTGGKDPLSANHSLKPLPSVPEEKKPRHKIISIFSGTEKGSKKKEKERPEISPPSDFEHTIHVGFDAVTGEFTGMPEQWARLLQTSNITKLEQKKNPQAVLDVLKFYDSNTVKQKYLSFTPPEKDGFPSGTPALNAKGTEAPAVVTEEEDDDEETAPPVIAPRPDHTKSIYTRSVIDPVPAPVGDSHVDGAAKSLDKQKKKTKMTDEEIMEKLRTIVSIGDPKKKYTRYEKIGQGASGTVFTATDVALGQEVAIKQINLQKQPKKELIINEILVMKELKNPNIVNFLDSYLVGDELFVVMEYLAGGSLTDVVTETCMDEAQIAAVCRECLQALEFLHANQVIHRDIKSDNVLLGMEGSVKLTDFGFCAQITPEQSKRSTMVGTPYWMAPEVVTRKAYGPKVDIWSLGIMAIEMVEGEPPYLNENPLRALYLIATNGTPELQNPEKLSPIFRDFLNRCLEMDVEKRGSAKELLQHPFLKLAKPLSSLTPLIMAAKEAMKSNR

Consider `CCn1c(=O)c(-c2ccc(Cl)cc2Cl)cc2cnc(Nc3ccc(N4CCNCC4)c(F)c3)nc21`, for which the outcome in the data set with Mus musculus [1], in the data set with Mus musculus [11] and in the data set on Mus musculus [14] was Active. The compound further displayed a Ct in data set [2] of 951 ng/g. The outcome with Mus musculus [3], in the data set with Mus musculus [4], with Mus musculus [6], in the data set with Mus musculus [10], in the data set on Mus musculus [13] and in the data set with Mus musculus [16] was inactive. Besides, the IC50 in data set [5] worked out at 0.0553 µM; in [8], 0.0395 µM. The Activity in the data set on Mus musculus [7] is 100%; in data set [9], “Non-Toxic”; with Mus musculus [12], 25%. Moreover, in [15], the Drug uptake entry is recorded as “Active”. The same compound came in with a concentration at 18 h in data set [17] greater than 100 ng/mL.
